Assay results as given in ChEMBL document CHEMBL4145571, “Ajmaline, Oxindole, and Cytotoxic Macroline-Akuammiline Bisindole Alkaloids from Alstonia penangiana” (J Nat Prod, 2018).

Experiments:
HCT-116 = assay: Growth inhibition of human HCT116 cells after 72 hrs by MTT assay; type: functional, cell-based; conditions: HCT-116, 72 h
Procedure, shortened: (§1)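 Values are mean ± SD from three independent experiments. For the KB/VJ300 line with vincristine, 0.1 μM vincristine was added alongside the test compound. The remaining method details come from earlier published procedures.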

A549 = assay: Growth inhibition of human A549 cells after 72 hrs by MTT assay; type: functional, cell-based; conditions: A549, 72 h; procedure, shortened: as §1
KB/VJ300 [1] = assay: Growth inhibition of human KB/VJ300 cells after 72 hrs in presence of 0.1 uM of vincristine by MTT assay; type: functional; conditions: KB/VJ300, 72 h; procedure, shortened: as §1
KB/VJ300 [2] = assay: Growth inhibition of human KB/VJ300 cells after 72 hrs by MTT assay; type: functional; conditions: KB/VJ300, 72 h; procedure, shortened: as §1
MDA-MB-231 = assay: Growth inhibition of human MDA-MB-231 cells after 72 hrs by MTT assay; type: functional, cell-based; conditions: MDA-MB-231, 72 h; procedure, shortened: as §1
PC-3 = assay: Growth inhibition of human PC3 cells after 72 hrs by MTT assay; type: functional, cell-based; conditions: PC-3, 72 h; procedure, shortened: as §1
HT-29 = assay: Growth inhibition of human HT-29 cells after 72 hrs by MTT assay; type: functional, cell-based; conditions: HT-29, 72 h; procedure, shortened: as §1
MCF7 = assay: Growth inhibition of human MCF7 cells after 72 hrs by MTT assay; type: functional, cell-based; conditions: MCF7, 72 h; procedure, shortened: as §1
LNCaP = assay: Growth inhibition of human LNCAP cells after 72 hrs by MTT assay; type: functional, cell-based; procedure, shortened: as §1
[3] = Growth inhibition of human KB/S cells after 72 hrs by MTT assay; type: functional; procedure, shortened: as §1

IC50 (HCT-116) | IC50 (A549) | IC50 (KB/VJ300 [1]) | IC50 (KB/VJ300 [2]) | IC50 (MDA-MB-231) | IC50 (PC-3) | IC50 (HT-29) | IC50 (MCF7) | IC50 (LNCaP) | SMILES | IC50 [3]
6.6 µM | 8.3 µM | > 10 µM | > 10 µM | 5.2 µM | > 10 µM | 0.7 µM | 3.8 µM | 6.9 µM | C/C=C1/CN2CC[C@@]34c5cc([C@@H](C)[C@H]6[C@@H]7C[C@H]8c9c(c%10ccccc%10n9C)C[C@@H]([C@@H]7CO[C@@H]6O)N8C)c(OC)cc5N(C)[C@H]3[C@@H]2C[C@H]1C4C(=O)OC (stereo partly drawn) | 2 µM
 |  |  | 3.9 µM |  |  |  |  |  | CC[C@]1(O)C[C@H]2CN(CCc3c([nH]c4ccccc34)[C@@](C(=O)OC)(c3cc4c(cc3OC)N(C=O)[C@H]3[C@@](O)(C(=O)OC)[C@H](OC(C)=O)[C@]5(CC)C=CCN6CC[C@]43[C@@H]65)C2)C1 [VINCRISTINE] | 0.0003 µM
 |  | 0.1 µM |  |  |  |  |  |  | COc1ccc(CCN(C)CCCC(C#N)(c2ccc(OC)c(OC)c2)C(C)C)cc1OC (stereo not drawn) [VERAPAMIL] | 
